Laboratory results taken from ChEMBL document CHEMBL3351355, “Structure-affinity/activity relationships of 1,4-dioxa-spiro[4.5]decane based ligands at α1 and 5-HT1A receptors” (Eur J Med Chem, 2014).

Tests used:
[1] = molecular target: T1, 5-hydroxytryptamine receptor 1A (Homo sapiens) (UniProt P08908); experiment: Agonist activity at human recombinant 5-HT1A receptor expressed in HeLa cells after 30 mins by [35S]GTPgammaS binding assay; format: functional, cell-based
T1 sequence (whole entry): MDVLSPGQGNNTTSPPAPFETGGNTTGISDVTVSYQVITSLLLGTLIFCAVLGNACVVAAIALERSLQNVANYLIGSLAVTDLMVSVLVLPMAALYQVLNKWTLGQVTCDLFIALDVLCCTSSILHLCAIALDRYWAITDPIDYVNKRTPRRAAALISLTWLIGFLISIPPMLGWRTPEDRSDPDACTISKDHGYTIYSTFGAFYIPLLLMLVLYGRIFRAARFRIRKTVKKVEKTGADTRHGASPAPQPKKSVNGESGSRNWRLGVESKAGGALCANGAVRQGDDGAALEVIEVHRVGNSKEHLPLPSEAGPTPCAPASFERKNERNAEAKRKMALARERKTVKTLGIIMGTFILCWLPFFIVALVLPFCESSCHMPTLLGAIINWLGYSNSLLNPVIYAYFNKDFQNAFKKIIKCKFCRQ
Outline: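 HeLa membranes expressing human 5-HT1A (50–70 µg protein) in 20 mM HEPES, 3 mM MgSO4, 120 mM NaCl pH 7.4 with 30 µM GDP; test drug 0.01 nM–10 µM, 20 min at 30 °C, then 200 pM [35S]GTPγS for 30 min at 30 °C. Nonspecific with 10 µM GTPγS; filtration and scintillation counting. Emax as % of maximal 8-OH-DPAT stimulation; pD2 = −log EC50.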

[2] = molecular target: T1, 5-hydroxytryptamine receptor 1A (Homo sapiens); experiment: Agonist activity at human recombinant 5-HT1A receptor expressed in HeLa cells after 30 mins by [35S]GTPgammaS binding assay relative to control; format: functional, cell-based
Outline: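 HeLa membranes (50–70 µg protein) in 20 mM HEPES, 3 mM MgSO4, 120 mM NaCl, pH 7.4, preincubated 20 min at 30 °C with 30 µM GDP and drug (0.01 nM–10 µM), then 200 pM [35S]GTPγS added for 30 min at 30 °C. Nonspecific binding with 10 µM GTPγS. Filtration and scintillation counting. Data expressed as % increase over basal, 8-OH-DPAT maximum = 100%. Emax and pD2 derived.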

[3] = molecular target: T2, Alpha-1D adrenergic receptor (Homo sapiens, UniProt P25100); experiment: Displacement of [3H]prazosin from human recombinant alpha1D adrenoceptor expressed in CHO cells after 30 mins by liquid scintillation counting; format: cell-based
T2 sequence (P25100 whole entry): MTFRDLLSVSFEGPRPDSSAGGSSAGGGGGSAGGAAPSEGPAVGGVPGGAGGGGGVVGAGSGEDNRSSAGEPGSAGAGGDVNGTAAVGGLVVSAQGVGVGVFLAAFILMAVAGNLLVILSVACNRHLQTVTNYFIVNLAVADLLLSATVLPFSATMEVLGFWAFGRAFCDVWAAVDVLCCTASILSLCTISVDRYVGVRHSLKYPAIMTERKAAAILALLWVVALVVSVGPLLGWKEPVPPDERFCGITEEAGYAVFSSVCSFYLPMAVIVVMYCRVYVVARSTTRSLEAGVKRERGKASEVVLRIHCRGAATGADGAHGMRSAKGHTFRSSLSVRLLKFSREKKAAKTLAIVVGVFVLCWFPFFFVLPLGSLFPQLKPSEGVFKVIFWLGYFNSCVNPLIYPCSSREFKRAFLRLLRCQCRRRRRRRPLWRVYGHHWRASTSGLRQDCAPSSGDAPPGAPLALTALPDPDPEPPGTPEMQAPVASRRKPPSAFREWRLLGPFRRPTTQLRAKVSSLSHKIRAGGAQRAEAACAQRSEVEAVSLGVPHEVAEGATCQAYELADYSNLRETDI
Outline: (§1)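 CHO cells were stably transfected by electroporation with each human α1 subtype. Membranes (70 µg protein) were incubated in 50 mM Tris pH 7.4 with 0.1–0.4 nM [3H]prazosin and competitor (1 pM–1 µM) for 30 min at 25 °C. Nonspecific binding with 10 µM tamsulosin. Filtration and scintillation counting. pKi from 2–3 experiments in duplicate.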

[4] = molecular target: T3, 5-hydroxytryptamine receptor 1A (Homo sapiens, UniProt P08908); experiment: Displacement of [3H]8-OH-DPAT from human recombinant 5-HT1A receptor expressed in HeLa cells after 30 mins by liquid scintillation counting; format: cell-based
T3 sequence (P08908 whole entry): T1 sequence (whole entry)
Outline: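 HeLa cells stably carrying genomic clone G-21 were grown in DMEM with 10% FCS, then lysed in Tris/EDTA pH 7.4. Membranes (80–90 µg protein) were incubated in 50 mM Tris, 2.5 mM MgCl2, 10 µM pargyline, pH 7.4, with 1 nM [3H]8-OH-DPAT and competitor (1 pM–1 µM) for 30 min at 30 °C, in triplicate. Nonspecific binding with 10 µM 5-HT. pKi from 2–3 experiments.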

[5] = molecular target: T4, Alpha-1B adrenergic receptor (Homo sapiens, UniProt P35368); experiment: Displacement of [3H]prazosin from human recombinant alpha1B adrenoceptor expressed in CHO cells after 30 mins by liquid scintillation counting; format: cell-based; outline: as §1
T4 sequence (P35368 whole entry): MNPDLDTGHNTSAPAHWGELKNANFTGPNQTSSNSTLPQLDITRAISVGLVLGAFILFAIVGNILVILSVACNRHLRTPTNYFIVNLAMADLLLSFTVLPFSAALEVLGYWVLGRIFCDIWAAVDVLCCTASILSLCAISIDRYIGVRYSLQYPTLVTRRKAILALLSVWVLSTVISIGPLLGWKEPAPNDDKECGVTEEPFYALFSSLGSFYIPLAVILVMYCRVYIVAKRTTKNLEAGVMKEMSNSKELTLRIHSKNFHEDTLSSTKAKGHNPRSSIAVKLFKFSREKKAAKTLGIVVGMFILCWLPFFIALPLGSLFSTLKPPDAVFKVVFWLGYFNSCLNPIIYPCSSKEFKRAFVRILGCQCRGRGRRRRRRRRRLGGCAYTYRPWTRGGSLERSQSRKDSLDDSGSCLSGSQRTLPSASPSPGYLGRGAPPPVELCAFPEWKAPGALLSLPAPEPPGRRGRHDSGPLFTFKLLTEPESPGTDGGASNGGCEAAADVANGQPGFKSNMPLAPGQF

pD2 [1]: 8.13 | Emax [2]: 139% | Ki [3]: 42.7 nM | Ki [4]: 117 nM | Ki [5]: 479 nM
SMILES: COc1ccccc1N1CCN(CC2COC3(CC[S+]([O-])CC3)O2)CC1 (stereo not given)
